Test results as given in ChEMBL document CHEMBL1140029, “Design of novel histone deacetylase inhibitors” (Bioorg Med Chem Lett, 2007).
pIC50: −log10 of the molar value.

How the values were obtained:
HCT-116 [1] = assay: Antiproliferative activity against HCT116 cells after 96 hrs; type: functional, cell-based; details: Homo sapiens, HCT-116, 96 h
Histone deacetylase 1 = Histone deacetylase 1 (Homo sapiens, UniProt Q13547); assay: Inhibition of human HDAC1 expressed in domain of SMRT
HCT-116 [2] = assay: Antiproliferative activity against HCT116 cells after 72 hrs; type: functional, cell-based, Homo sapiens; details: for pIC50: Homo sapiens, HCT-116, 72 h, read-out: IC50
[3] = Half life in rhesus monkey at 2.0 mg/kg, po; type: ADME, organism-based, Macaca mulatta; design: dose 2 mg/kg, route oral; details: in vivo
[4] = Volume of distribution in dog at 0.6 mg/kg, iv; type: ADME, organism-based, Canis lupus familiaris; design: dose 0.6 mg/kg, route intravenous; details: in vivo
[5] = Plasma clearance in rat at 2.0 mg/kg, iv; type: ADME, organism-based; design: dose 2 mg/kg, route intravenous
[6] = Half life in dog at 1.2 mg/kg, po; type: ADME, organism-based, Canis lupus familiaris; design: dose 1.2 mg/kg, route oral; details: in vivo
Histone deacetylase 8 = molecular target: T1, Histone deacetylase 8 (Homo sapiens, UniProt Q9BY41); assay: Inhibition of human HDAC8
T1 sequence (Q9BY41 whole entry): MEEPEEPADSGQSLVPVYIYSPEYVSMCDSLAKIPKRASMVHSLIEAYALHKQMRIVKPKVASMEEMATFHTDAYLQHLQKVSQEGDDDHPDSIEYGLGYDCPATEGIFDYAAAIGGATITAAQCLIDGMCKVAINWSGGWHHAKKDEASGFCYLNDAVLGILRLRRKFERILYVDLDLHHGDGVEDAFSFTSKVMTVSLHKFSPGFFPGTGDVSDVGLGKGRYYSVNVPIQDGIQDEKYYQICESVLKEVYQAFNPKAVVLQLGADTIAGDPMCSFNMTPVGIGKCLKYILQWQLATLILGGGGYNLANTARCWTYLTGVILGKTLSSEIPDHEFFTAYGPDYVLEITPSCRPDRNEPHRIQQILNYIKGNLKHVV
How it was run: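 HDAC8 came from the Institute for Research in Molecular Biology, Pomezia, and was used at 1–30 nM final. It was preincubated with 3× serially diluted inhibitor for 10 min at RT. Fluor-de-Lys HDAC8 substrate was added for 15 min at 37 °C, then HDAC8 developer containing SAHA. Fluorescence was read at Ex 360/Em 460 nm to give IC50.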

[7] = Bioavailability in rat at 4.0 mg/kg, po; type: ADME, organism-based; details: in vivo
[8] = Bioavailability in rhesus monkey at 2.0 mg/kg, po; type: ADME, organism-based, Macaca mulatta; details: in vivo
[9] = Volume of distribution in rat at 2.0 mg/kg, iv; type: ADME, organism-based; design: dose 2 mg/kg, route intravenous; details: in vivo
Histone deacetylase 3 = Histone deacetylase 3 (Homo sapiens, UniProt O15379); assay: Inhibition of human HDAC3 expressed in domain of SMRT
How it was run: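 C-terminal FLAG-tagged human HDAC3, co-expressed with the SMRT domain, was overexpressed in mammalian cells and purified on anti-FLAG matrix. Enzyme at 1–30 nM final was preincubated with 3× serially diluted inhibitor for 10 min at RT. Fluor-de-Lys substrate was then added for 60 min at 37 °C, followed by developer containing SAHA. Fluorescence was read at Ex 360/Em 460 nm to give IC50.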

[10] = Plasma clearance in dog at 0.6 mg/kg, iv; type: ADME, organism-based, Canis lupus familiaris; design: dose 0.6 mg/kg, route intravenous
Histone deacetylase 2 = Histone deacetylase 2 (Homo sapiens, UniProt Q92769); assay: Inhibition of human HDAC2 expressed in domain of SMRT
[11] = molecular target: T2, Protein deacetylase HDAC6 (Homo sapiens, UniProt Q9UBN7); assay: Inhibition of human HDAC6
T2 sequence (Q9UBN7 whole entry): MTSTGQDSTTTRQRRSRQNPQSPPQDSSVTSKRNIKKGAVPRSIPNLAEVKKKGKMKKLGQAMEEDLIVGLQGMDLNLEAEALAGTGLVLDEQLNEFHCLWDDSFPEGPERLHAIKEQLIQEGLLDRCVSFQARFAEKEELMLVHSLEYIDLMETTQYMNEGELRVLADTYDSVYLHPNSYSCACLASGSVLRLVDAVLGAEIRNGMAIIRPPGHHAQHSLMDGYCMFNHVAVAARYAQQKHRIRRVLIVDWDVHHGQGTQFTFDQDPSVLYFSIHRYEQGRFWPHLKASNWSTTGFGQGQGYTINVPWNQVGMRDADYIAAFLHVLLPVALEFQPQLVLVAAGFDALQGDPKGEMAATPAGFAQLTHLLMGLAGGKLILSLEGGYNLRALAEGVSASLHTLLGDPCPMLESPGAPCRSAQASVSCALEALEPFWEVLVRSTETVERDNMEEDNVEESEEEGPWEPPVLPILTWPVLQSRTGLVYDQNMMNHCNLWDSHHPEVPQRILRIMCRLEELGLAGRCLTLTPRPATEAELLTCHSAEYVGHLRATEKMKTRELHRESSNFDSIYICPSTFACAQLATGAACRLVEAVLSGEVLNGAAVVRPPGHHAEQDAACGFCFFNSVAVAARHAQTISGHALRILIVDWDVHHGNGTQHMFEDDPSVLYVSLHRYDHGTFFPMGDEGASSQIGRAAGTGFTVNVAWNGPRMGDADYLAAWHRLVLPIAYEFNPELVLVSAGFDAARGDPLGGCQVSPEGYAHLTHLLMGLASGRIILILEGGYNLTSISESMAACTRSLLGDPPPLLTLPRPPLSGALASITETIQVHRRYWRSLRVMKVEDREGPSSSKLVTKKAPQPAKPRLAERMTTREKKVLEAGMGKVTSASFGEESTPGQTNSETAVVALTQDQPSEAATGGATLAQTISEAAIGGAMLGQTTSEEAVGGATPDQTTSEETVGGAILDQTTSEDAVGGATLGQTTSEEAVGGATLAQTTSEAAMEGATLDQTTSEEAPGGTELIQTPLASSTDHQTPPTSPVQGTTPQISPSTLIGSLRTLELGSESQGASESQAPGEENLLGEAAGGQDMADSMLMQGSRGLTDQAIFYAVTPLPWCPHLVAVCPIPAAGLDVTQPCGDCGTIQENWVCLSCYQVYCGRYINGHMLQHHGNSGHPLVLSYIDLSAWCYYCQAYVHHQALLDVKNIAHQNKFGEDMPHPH
How it was run: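 C-terminal FLAG-tagged human HDAC6 overexpressed in mammalian cells, anti-FLAG affinity-purified, 1–30 nM final. Inhibitor serially diluted 3-fold in DMSO from 10 mM stock, then 20-fold into assay buffer. Enzyme preincubated with compound 10 min at RT. Fluor-de-Lys substrate added, 60 min at 37 °C. Developer containing SAHA added, fluorescence read at Ex 360/Em 460 nm. IC50 reported.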

[12] = Half life in rat at 4.0 mg/kg, po; type: ADME, organism-based; design: dose 4 mg/kg, route oral; details: in vivo
[13] = Plasma clearance in rhesus monkey at 1.0 mg/kg, iv; type: ADME, organism-based, Macaca mulatta; design: dose 1 mg/kg, route intravenous
[14] = Bioavailability in dog at 1.2 mg/kg, po; type: ADME, organism-based, Canis lupus familiaris; details: in vivo
[15] = Volume of distribution in rhesus monkey at 1.0 mg/kg, iv; type: ADME, organism-based, Macaca mulatta; design: dose 1 mg/kg, route intravenous; details: in vivo

Histone deacetylase 1, sequence (Q13547 whole entry, the tested form may be a part): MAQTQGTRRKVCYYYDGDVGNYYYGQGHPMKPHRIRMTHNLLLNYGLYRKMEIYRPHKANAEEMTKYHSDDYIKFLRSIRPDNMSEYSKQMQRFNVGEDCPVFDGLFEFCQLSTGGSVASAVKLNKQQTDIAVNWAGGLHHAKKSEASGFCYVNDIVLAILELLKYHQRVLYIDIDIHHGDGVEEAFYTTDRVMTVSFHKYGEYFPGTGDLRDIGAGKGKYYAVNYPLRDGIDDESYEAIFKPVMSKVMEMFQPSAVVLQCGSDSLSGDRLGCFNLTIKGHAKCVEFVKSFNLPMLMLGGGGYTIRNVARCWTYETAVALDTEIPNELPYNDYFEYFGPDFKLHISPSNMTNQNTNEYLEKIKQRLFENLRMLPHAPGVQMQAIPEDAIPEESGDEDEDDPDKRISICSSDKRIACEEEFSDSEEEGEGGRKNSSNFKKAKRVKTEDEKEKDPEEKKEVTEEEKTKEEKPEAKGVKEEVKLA
Histone deacetylase 2, sequence (Q92769 whole entry, the tested form may be a part): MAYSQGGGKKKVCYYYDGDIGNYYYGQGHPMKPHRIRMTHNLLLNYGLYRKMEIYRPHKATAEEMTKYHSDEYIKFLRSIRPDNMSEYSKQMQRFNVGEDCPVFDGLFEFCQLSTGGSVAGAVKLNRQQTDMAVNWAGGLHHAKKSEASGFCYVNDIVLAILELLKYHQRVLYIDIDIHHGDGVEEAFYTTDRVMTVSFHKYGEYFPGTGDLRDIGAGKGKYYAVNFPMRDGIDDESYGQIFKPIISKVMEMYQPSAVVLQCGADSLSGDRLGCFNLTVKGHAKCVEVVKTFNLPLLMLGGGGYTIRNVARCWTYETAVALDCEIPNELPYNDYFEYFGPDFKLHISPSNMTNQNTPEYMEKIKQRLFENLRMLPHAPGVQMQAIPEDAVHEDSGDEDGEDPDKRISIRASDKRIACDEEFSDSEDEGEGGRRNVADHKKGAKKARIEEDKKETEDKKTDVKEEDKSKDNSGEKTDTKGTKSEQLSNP
Histone deacetylase 3, sequence (O15379 whole entry, the tested form may be a part): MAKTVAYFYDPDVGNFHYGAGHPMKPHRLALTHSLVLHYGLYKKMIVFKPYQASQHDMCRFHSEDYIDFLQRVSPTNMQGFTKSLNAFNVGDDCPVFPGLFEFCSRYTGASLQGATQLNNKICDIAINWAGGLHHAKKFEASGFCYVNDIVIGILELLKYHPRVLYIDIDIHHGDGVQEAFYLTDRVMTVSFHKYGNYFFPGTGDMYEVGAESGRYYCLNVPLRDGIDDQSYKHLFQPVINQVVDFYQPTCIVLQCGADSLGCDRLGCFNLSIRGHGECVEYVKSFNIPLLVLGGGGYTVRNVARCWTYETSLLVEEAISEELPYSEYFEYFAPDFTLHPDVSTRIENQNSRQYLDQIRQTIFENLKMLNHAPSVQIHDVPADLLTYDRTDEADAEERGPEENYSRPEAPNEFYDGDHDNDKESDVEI

Structure (SMILES) | pIC50 (Histone deacetylase 1) | pIC50 (HCT-116 [2]) | further results
N#Cc1cccc(NC(=O)C(C(=O)Nc2cccc(C#N)c2)c2ccc(C(=O)Nc3ccccc3N)cc2)c1 | 7.47 | – | pIC50 (HCT-116 [1]): 6.30
Nc1ccccc1NC(=O)c1ccc(C(C(=O)Nc2cccc3cccnc23)C(=O)Nc2cccc3cccnc23)cc1 | 6.99 | 5.92 | –
Nc1ccccc1NC(=O)c1ccc(C(C(=O)Nc2cccc(N3CCOCC3)c2)C(=O)Nc2cccc(N3CCOCC3)c2)cc1 | 7.35 | 6.27 | –
O=C(NO)c1ccccc1 [BENZOHYDROXAMATE] | 4.70 | – | –
CC(C)(C)c1ccc(C(=O)NO)cc1 | 6.15 | – | –
Nc1ccccc1NC(=O)c1ccc(C(C(=O)Nc2ccccc2)C(=O)Nc2ccccc2)cc1 | 7.44 | 6.77 | half-life [3]: 10.4 h; Vd [4]: 1.8 L/kg; clearance [5]: 55 mL/min/kg; half-life [6]: 8.5 h; pIC50 (Histone deacetylase 8): < 5.00; bioavailability [7]: 88%; bioavailability [8]: 27%; Vd [9]: 12 L/kg; pIC50 (Histone deacetylase 3): 6.16; clearance [10]: 3 mL/min/kg; pIC50 (Histone deacetylase 2): 6.50; pIC50 [11]: < 5.00; half-life [12]: 3.8 h; clearance [13]: 12 mL/min/kg; bioavailability [14]: 88%; Vd [15]: 1.7 L/kg
Nc1ccccc1NC(=O)c1ccc(C(C(=O)NCCCc2ccccc2)C(=O)NCCCc2ccccc2)cc1 | 6.64 | 6.01 | –
Nc1ccccc1NC(=O)c1ccc(C(C(=O)Nc2cccc(F)c2)C(=O)Nc2cccc(F)c2)cc1 | 7.25 | 6.22 | –
O=C(NO)c1ccc(C(C(=O)Nc2ccccc2)C(=O)Nc2ccccc2)cc1 | 8.30 | – | –
CC(Cc1ccc(C(=O)Nc2ccccc2N)cc1)(C(=O)Nc1ccccc1)C(=O)Nc1ccccc1 | 6.70 | 5.60 | –
Nc1ccccc1NC(=O)c1ccc(CC(C(=O)Nc2ccccc2)C(=O)Nc2ccccc2)cc1 | 7.33 | 6.24 | –
COc1ccccc1NC(=O)C(C(=O)Nc1ccccc1OC)c1ccc(C(=O)Nc2ccccc2N)cc1 | 7.33 | 6.40 | –
CC(C(=O)Nc1ccccc1)(C(=O)Nc1ccccc1)c1ccc(C(=O)Nc2ccccc2N)cc1 | 6.70 | 5.67 | –
CN(C(=O)C(C(=O)N(C)c1ccccc1)c1ccc(C(=O)Nc2ccccc2N)cc1)c1ccccc1 | 5.14 | – | IC50 (HCT-116 [2]; hct-116): Not Active
Nc1ccccc1NC(=O)c1ccc(C(O)(C(=O)Nc2ccccc2)C(=O)Nc2ccccc2)cc1 | 7.03 | 6.11 | –
Nc1ccccc1NC(=O)c1ccc(C(C(=O)Nc2ccc(F)cc2)C(=O)Nc2ccc(F)cc2)cc1 | 7.20 | – | pIC50 (HCT-116 [1]): 6.65
Nc1ccccc1NC(=O)c1ccc(C(C(=O)NCc2ccccc2)C(=O)NCc2ccccc2)cc1 | 6.70 | 6.22 | –
CN(C(=O)C(C(=O)Nc1ccccc1)c1ccc(C(=O)Nc2ccccc2N)cc1)c1ccccc1 (stereo unspecified) | 6.71 | 5.94 | –
CC(=O)NO [ACETOHYDROXAMIC ACID] | 3.20 | – | –
Nc1ccccc1NC(=O)c1ccc(C(C(=O)Nc2ccc3c(c2)OCCO3)C(=O)Nc2ccc3c(c2)OCCO3)cc1 | 7.68 | 6.66 | –
Nc1ccccc1NC(=O)c1ccc(C(F)(C(=O)Nc2ccccc2)C(=O)Nc2ccccc2)cc1 | 7.32 | 6.37 | –
COc1cccc(NC(=O)C(C(=O)Nc2cccc(OC)c2)c2ccc(C(=O)Nc3ccccc3N)cc2)c1 | 7.46 | 6.42 | –
